Experiments:
[1] = Antioxidant; conditions: read-out: IC50 antioxidant activity; DPPH, absorbance at 517 nm
In short: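 Test compound stocks at 22 mg/mL, diluted to working concentrations. DPPH radical was prepared at 4 mg per 100 mL pure methanol. Sample dilution and DPPH solution were mixed 1:2 by volume and left undisturbed overnight. Ascorbic acid in water served as the reference and was treated the same way. Absorbance was read at 517 nm, in triplicate.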

[2] = biological target: T1, α-amylase (Homo sapiens, UniProt P04746); assay: In vitro antidiabetic; type: biochemical
T1 sequence (P04746 16-511): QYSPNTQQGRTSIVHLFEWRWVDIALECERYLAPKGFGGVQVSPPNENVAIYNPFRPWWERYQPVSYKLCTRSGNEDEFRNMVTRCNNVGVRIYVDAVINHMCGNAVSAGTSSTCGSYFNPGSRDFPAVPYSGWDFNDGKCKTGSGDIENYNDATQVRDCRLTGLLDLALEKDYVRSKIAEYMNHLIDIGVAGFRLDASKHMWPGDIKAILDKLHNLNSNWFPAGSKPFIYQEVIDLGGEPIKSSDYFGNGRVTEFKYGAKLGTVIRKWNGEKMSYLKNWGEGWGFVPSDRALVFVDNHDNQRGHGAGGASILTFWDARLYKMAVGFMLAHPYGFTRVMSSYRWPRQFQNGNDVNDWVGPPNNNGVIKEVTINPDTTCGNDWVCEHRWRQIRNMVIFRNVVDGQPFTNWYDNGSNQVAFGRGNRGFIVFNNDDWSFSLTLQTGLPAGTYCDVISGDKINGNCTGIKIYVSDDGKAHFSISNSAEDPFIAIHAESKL

| Compound | IC50 [1] [µM] | IC50 [2] [µM] | inhibition against diabetes (in words) ([2]; conclusion, qualitative grade) |
| --- | --- | --- | --- |
| C=CCOC(=O)c1ccccc1C(=O)OCC [HR3, 1-allyl 2-ethyl phthalate] | 15.1 |  |  |
| CC(C)CCCCCOC(=O)c1ccccc1C(=O)OCCCCCC(C)C [HR5, bis (6-methylheptyl) phthalate] | 15.6 | 11.7 | excellent inhibition |

Source: article PMC10500580 (ACS Omega, 2023)
